According to ChEMBL document CHEMBL2062521, “Discovery of 1-(β-amino substituted-β-alanyl)-N,N-dimethylindoline-2-carboxamides as novel nonpeptide antagonists of nociceptin/orphanin FQ receptor: efficient design, synthesis, and structure-activity relationship studies” (Eur J Med Chem, 2012):
Activity calls are given as the source filed them. The rule behind the calls is not given here.

What was measured:
[1] = molecular target: T1, Nociceptin receptor (Homo sapiens, UniProt P41146); assay: Displacement of [3H]N/OFQ from human recombinant ORL1 receptor expressed in HEK293 cells after 45 mins by scintillation proximity assay; type: cell-based
Procedure, shortened: (§1)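 Compound at 10^-11–10^-5 M (six 10-fold steps), duplicates; nonspecific binding with 1 µM N/OFQ. IC50 by nonlinear regression, Ki by Cheng–Prusoff; percent inhibition reported at 1 µM.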

[2] = molecular target: T1, Nociceptin receptor; assay: Displacement of [3H]N/OFQ from human recombinant ORL1 receptor expressed in HEK293 cells at 1 uM after 45 mins by scintillation proximity assay; type: cell-based; procedure, shortened: as §1
[3] = molecular target: Mu-type opioid receptor (Homo sapiens, UniProt P35372); assay: Displacement of [3H]DAMGO from human recombinant MOP receptor expressed in CHO-K1 cells after 45 mins by scintillation proximity assay; type: cell-based
[4] = molecular target: T1, Nociceptin receptor; assay: Antagonist activity at human recombinant ORL1 receptor expressed in HEK293 cells assessed as inhibition of N/OFQ-induced [35S]GTPgammaS binding to alpha-unit of G-protein after 1.5 hrs by scintillation counting; type: functional, cell-based
Procedure, shortened: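 Membranes from HEK-293 cells expressing hNOP receptor, incubated 1.5 h at 25 °C with 10 nM N/OFQ and compound at six concentrations (0.1 nM–10 µM) in 20 mM HEPES pH 7.4, 100 mM NaCl, 5 mM MgCl2, 1 mM EDTA, 5 µM GDP, 400 pM [35S]GTPγS, WGA-SPA beads. Duplicates; NSB with 10 µM unlabelled GTPγS; basal without ligands.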

[5] = Half life in human liver microsomes by HPLC/MS/MS analysis; type: ADME, Microsome
[6] = organism: Homo sapiens; assay: Selectivity ratio of Ki for human recombinant MOP receptor to Ki for human recombinant ORL1 receptor

Mu-type opioid receptor, sequence (P35372 whole entry): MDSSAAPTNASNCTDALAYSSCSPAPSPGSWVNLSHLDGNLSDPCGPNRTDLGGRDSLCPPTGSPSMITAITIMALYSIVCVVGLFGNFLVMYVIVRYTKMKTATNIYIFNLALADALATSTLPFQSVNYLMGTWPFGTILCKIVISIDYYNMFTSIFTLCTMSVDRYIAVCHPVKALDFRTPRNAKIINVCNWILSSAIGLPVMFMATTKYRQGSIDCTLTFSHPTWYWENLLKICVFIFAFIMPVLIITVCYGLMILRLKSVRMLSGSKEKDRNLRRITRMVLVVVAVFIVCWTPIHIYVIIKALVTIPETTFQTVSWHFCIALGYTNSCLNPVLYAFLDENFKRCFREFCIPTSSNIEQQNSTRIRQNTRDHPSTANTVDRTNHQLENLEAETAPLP
T1 sequence (P41146 whole entry): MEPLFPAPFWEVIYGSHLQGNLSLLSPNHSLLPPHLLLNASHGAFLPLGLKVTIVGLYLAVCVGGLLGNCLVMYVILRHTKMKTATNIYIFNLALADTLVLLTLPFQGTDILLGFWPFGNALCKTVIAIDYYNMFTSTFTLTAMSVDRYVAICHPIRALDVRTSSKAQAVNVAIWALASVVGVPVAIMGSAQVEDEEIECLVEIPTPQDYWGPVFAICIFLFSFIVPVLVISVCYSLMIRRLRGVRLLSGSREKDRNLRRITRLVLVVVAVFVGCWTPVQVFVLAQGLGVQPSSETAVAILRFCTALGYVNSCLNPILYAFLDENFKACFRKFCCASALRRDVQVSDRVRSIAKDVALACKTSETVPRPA

Ki [1] [nM]	inhibition [2]	Ki [3] [nM]	IC50 [4] [nM]	half-life [5] [min]	Ratio Ki [6]	SMILES
> 250	16%					CN(C)C(=O)C1Cc2ccccc2N1C(=O)CCN1Cc2ccccc2C1 (racemic)
> 250	3%					CN(C)C(=O)C1Cc2ccccc2N1C(=O)CCN1CCN(C2CCCC2)CC1 (racemic)
31.5						CN(C)C(=O)C1Cc2ccccc2N1C(=O)CCN1CCC(c2ccccc2C(F)(F)F)CC1 (racemic)
> 250	11%	> 450				CN(C)C(=O)C1Cc2ccccc2N1C(=O)CCN1CCN(Cc2ccccc2)CC1 (racemic)
> 250	15%					CN(C)C(=O)C1Cc2ccccc2N1C(=O)CCN1CCCC(c2ccccc2)CC1 (racemic)
> 250	25%					Cc1ccc(N2CCN(CCC(=O)N3c4ccccc4CC3C(=O)N(C)C)CC2)c(C)c1 (racemic)
> 250	37%	235				CN(C)C(=O)C1Cc2ccccc2N1C(=O)CCN1CCN(c2cnccn2)CC1 (racemic)
> 250	43%	397	48000			CN(C)C(=O)C1Cc2ccccc2N1C(=O)CCN1CCN(c2ccccc2)CC1 (racemic)
0.96		82.1	12	19	86	Cc1cccc(C)c1C1CCN(CCC(=O)N2c3ccccc3C[C@H]2C(=O)N(C)C)CC1
11.6		318			27	Cc1ccccc1N1CCN(CCC(=O)N2c3ccccc3CC2C(=O)N(C)C)CC1 (racemic)
> 250	inactive	> 450				CN(C)C(=O)C1Cc2ccccc2N1C(=O)CCN1CCC(N2CCCCC2)CC1 (racemic)
> 250	13%					Cc1cccc(N2CCN(CCC(=O)N3c4ccccc4CC3C(=O)N(C)C)CC2)c1 (racemic)
286						CN(C)C(=O)C1Cc2ccccc2N1C(=O)CCN1CCC(C2CCCCC2)CC1 (racemic)
> 250	40%	> 450				CCCC(C)N1CCN(CCC(=O)N2c3ccccc3CC2C(=O)N(C)C)CC1 (racemic)
> 250	12%					CN(C)C(=O)C1Cc2ccccc2N1C(=O)CCN1CCN(C2CCCCCC2)CC1 (racemic)
> 250	21%	> 450				CC(c1ccccc1)N1CCN(CCC(=O)N2c3ccccc3CC2C(=O)N(C)C)CC1 (racemic)

Ki [1] [nM]	inhibition [2]	Ki [3] [nM]	IC50 [4] [nM]	half-life [5] [min]	Ratio Ki [6]	SMILES
26.2		502	2300		19	CN(C)C(=O)C1Cc2ccccc2N1C(=O)CCN1CCC(c2ccccc2)CC1 (racemic)
> 250	33%					CN(C)C(=O)C1Cc2ccccc2N1C(=O)CCN1CC[C@@H]2c3ccccc3CC[C@@H]2C1 (mixture of isomers)
> 250	11%	> 450				CN(C)C(=O)C1Cc2ccccc2N1C(=O)CCN1CCN(C2CCCCC2)CC1 (racemic)
> 250	inactive					CN(C)C(=O)C1Cc2ccccc2N1C(=O)CCN1CCC(c2ccccn2)CC1 (racemic)
> 250	11%					CN(C)C(=O)C1Cc2ccccc2N1C(=O)CCN1CCc2ccccc2C1 (racemic)
5.55		138	116		25	Cc1ccccc1C1CCN(CCC(=O)N2c3ccccc3CC2C(=O)N(C)C)CC1 (racemic)
3.79		139	42	43		Cc1cc(F)ccc1C1CCN(CCC(=O)N2c3ccccc3C[C@H]2C(=O)N(C)C)CC1
9.84		238	107	82		CN(C)C(=O)[C@@H]1Cc2ccccc2N1C(=O)CCN1CCC(c2ccc(F)cc2)CC1
3.03		67.2	44	24	22	Cc1ccccc1C1CCN(CCC(=O)N2c3ccccc3C[C@H]2C(=O)N(C)C)CC1
101		> 450				CCC(CC)N1CCN(CCC(=O)N2c3ccccc3CC2C(=O)N(C)C)CC1 (racemic)
> 250	23%	28.4		10		CN(C)C(=O)[C@@H]1Cc2ccccc2N1C(=O)CCN1CC2CCC(C1)C2c1ccccc1 (stereo not given in full)
13.6		80.7	138	55	5.9	CN(C)C(=O)[C@@H]1Cc2ccccc2N1C(=O)CCN1CCC(c2ccccc2)CC1
> 250	15%					CN(C)C(=O)C1Cc2ccccc2N1C(=O)CCN1Cc2cccc3cccc(c23)C1 (racemic)
26.5						CN(C)C(=O)C1Cc2ccccc2N1C(=O)CCN1CCC(c2ccccc2F)CC1 (racemic)
> 250	12%					CN(C)C(=O)C1Cc2ccccc2N1C(=O)CCN1CCN(C2CCCCCCC2)CC1 (racemic)
128		29.8			0.23	CCOc1ccccc1N1CCN(CCC(=O)N2c3ccccc3CC2C(=O)N(C)C)CC1 (racemic)
